For 1 compound, IC50 and Emax results are on record in ChEMBL document CHEMBL3124926, “Identification of highly efficacious glucocorticoid receptor agonists with a potential for reduced clinical bone side effects” (J Med Chem, 2014).

One experiment addresses T1, Progesterone receptor (Homo sapiens, UniProt P06401).
T1 sequence (P06401 whole entry): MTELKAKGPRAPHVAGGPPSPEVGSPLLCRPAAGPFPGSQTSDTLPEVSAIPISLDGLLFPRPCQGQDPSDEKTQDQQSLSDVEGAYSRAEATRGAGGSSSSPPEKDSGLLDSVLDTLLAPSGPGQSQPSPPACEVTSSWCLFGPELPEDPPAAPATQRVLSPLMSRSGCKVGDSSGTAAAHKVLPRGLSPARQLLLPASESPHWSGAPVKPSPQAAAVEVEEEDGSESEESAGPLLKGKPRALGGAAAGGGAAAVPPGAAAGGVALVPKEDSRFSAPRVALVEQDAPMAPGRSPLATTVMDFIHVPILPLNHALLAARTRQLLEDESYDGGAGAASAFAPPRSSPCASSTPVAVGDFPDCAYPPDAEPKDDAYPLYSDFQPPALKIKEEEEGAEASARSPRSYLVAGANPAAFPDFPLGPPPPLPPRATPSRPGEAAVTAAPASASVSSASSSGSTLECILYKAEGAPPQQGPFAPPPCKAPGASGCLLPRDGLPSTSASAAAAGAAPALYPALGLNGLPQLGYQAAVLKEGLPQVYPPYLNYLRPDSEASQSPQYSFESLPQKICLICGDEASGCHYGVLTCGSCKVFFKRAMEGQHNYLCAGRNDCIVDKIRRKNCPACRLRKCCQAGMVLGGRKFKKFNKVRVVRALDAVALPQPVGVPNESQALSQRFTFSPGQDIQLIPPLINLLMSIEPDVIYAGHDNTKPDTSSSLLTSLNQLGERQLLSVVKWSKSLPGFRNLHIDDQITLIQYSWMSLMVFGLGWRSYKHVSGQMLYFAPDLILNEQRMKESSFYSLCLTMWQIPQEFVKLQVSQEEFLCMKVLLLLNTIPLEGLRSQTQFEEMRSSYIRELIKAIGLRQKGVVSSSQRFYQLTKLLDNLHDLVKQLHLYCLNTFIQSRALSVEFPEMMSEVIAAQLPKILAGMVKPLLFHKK
Kind of experiment: Competitive binding affinity to progesterone receptor (unknown origin) expressed in baculovirus-infected cell system after 1 hr by fluorescence polarization assay in presence of tetramethylrhodamine-labeled RU-486. The gist of the method: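 PR from lysate of insect cells infected with receptor baculovirus alone, diluted 13-fold. Probe 5 nM tetramethylrhodamine-labeled RU-486 in pH 7.4 TES/KCl/molybdate buffer with 1% DMSO. 1 h at room temperature in the dark, then fluorescence polarization (ex 550/em 580 nm). Background set with 2 μM RU-486. IC50 from duplicate 11-point curves, four-parameter logistic fit, mean of at least two determinations.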

For experiment [1], the target named is T2, Glucocorticoid receptor (Homo sapiens, UniProt P04150).
T2 sequence (P04150 whole entry): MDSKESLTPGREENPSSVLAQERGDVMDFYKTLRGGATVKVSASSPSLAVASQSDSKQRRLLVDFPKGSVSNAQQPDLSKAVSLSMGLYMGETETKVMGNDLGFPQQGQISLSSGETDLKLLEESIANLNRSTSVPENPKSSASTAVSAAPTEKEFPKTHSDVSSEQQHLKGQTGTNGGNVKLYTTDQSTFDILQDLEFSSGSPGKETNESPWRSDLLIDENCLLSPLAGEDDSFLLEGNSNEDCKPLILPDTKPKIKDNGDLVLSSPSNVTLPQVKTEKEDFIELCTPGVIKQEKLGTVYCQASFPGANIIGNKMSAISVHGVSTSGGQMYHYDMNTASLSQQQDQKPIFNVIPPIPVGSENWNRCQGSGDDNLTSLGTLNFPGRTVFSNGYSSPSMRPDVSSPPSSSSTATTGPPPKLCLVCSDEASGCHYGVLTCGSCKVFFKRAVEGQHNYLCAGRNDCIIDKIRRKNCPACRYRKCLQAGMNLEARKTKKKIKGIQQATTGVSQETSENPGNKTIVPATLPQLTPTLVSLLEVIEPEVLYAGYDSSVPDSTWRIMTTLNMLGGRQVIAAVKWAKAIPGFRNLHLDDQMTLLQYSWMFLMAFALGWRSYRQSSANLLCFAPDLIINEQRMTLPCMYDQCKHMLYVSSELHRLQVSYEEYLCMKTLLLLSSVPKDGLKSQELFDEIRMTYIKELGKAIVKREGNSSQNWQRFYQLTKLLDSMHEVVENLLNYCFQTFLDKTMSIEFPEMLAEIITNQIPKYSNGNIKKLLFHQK
Kind of experiment: Competitive binding affinity to glucocorticoid receptor (unknown origin) expressed in baculovirus-infected cell system after 1 hr by fluorescence polarization assay in presence of tetramethylrhodamine-labeled dexamethasone. The gist of the method:
(§1)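 Lysates of baculovirus-infected insect cells co-expressing receptor with HSP-70, HSP-90 and p23 (GR diluted 300-fold, MR 17-fold). Probe 5 nM tetramethylrhodamine-dexamethasone in TES/KCl/molybdate/EDTA/CHAPS/glycerol/DTT buffer, pH 7.4, 1% DMSO. 1 h at room temperature in the dark; fluorescence polarization read (ex 550/em 580 nm). Background set with 2 μM dexamethasone. IC50 from duplicate 11-point curves, four-parameter fit, mean of at least two determinations.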

Experiment [2] has as its target T3, Glucocorticoid receptor (Homo sapiens) (UniProt P04150).
T3 sequence (whole entry): T2 sequence (P04150 whole entry)
The experiment can be described thus: Agonist activity at glucocorticoid receptor in human HeLa cells transfected with luciferase gene linked to MMTV promoter assessed as induction of luciferase transactivation activity at 2 uM after 6 hrs by luminescence assay. The experiment is classed as cell-based. An outline of the steps:
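HeLa cells stably carrying an MMTV-luciferase construct, plated the day before at 25000/well in DMEM with 3% FBS. Medium replaced, then compound added (0.2% DMSO final); 1 μM dexamethasone wells = 100% induction, vehicle = background. Incubated 6 h at 37 °C, 5% CO2. Luminescence read after lysis; activation expressed as % of positive control. Top concentration 2 μM.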

In experiment [3] the target is T2, Glucocorticoid receptor. The experiment can be described thus: Transrepression activity at glucocorticoid receptor in human fibroblasts assessed as inhibition of IL-1-induced IL-6 production after 18 to 24 hrs. The gist of the method: (§2)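 Human foreskin fibroblasts grown in Iscove's medium with 10% charcoal/dextran-treated FBS, plated at 20000/well two days before. Medium replaced, then compound (0.4% DMSO final) and recombinant human IL-1 (1 ng/mL final) added. 18–24 h at 37 °C; IL-6 in medium quantified by electrochemiluminescence, DELFIA or ELISA. IC50 by four-parameter fit of duplicate 11-point curves. Efficacy relative to dexamethasone (100%); top concentration 2 μM.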

For experiment [4], the target named is T3, Glucocorticoid receptor (Homo sapiens). Kind of experiment: Transrepression activity at glucocorticoid receptor in human fibroblasts assessed as inhibition of IL-1-induced IL-6 production at 2 uM after 18 to 24 hrs relative to dexomethasone. An outline of the steps: as §2
The target in experiment [5] is T4, Mineralocorticoid receptor (Homo sapiens, UniProt P08235).
T4 sequence (P08235 whole entry): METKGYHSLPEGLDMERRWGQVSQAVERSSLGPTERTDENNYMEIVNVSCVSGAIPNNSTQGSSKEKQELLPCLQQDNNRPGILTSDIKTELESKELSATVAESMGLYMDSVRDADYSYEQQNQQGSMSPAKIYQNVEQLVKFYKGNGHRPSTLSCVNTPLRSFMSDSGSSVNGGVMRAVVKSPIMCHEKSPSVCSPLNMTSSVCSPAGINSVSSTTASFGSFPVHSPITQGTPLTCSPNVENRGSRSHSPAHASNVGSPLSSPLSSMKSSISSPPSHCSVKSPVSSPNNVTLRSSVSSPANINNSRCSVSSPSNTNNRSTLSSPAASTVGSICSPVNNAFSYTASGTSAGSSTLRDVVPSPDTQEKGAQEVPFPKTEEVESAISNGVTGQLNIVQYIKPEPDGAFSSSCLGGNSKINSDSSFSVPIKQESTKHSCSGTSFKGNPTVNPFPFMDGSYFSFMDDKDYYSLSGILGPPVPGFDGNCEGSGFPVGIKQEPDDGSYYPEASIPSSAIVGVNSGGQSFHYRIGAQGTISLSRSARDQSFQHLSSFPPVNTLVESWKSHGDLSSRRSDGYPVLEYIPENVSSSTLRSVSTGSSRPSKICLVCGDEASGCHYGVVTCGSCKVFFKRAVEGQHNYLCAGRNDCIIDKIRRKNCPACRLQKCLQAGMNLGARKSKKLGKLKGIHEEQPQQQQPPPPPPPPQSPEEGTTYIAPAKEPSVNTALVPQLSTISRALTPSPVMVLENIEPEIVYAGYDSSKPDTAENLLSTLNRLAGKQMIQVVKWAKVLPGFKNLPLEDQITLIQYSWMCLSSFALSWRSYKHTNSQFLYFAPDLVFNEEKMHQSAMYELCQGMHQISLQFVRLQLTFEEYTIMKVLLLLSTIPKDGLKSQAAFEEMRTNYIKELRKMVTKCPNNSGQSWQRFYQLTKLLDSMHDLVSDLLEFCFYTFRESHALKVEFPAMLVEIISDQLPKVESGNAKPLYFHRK
The experiment can be described thus: Competitive binding affinity to mineralocorticoid receptor (unknown origin) expressed in baculovirus-infected cell system after 1 hr by fluorescence polarization assay in presence of tetramethylrhodamine-labeled dexamethasone. An outline of the steps:
as §1
On the technique in general: In fluorescence polarisation assays a small probe gives low polarisation when free and higher when bound to something large.

One may read the IC50 as the concentration at which inhibition is half-maximal. The term Emax denotes the maximal effect, on the per cent scale that the assay sets. For `COc1ccc(F)cc1C(C)(C)CC(O)(Cc1cc2ncncc2[nH]1)C(F)(F)F` (racemic), the IC50 at Progesterone receptor was over 2000 nM; at Glucocorticoid receptor [1], 9 nM; on Glucocorticoid receptor [3] it was 21 nM; in experiment [5], over 2000 nM. Moreover, the Emax came to 5% in experiment [2] and 85% in experiment [4].
